From article PMC12541585 (Acta Pharmaceutica Sinica. B, 2025)

System: MDA-MB-231 xenograft
Assay: MDA-MB-231 xenograft model
Type: in vivo, BALB/c nude mice
Conditions: immunohistochemical staining of MDA-MB-231 tumors, vs control group
Procedure, shortened: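 Female nude mice received 5×10^6 MDA-MB-231 cells in 100 μL Matrigel/PBS (1:1) subcutaneously into the right flank. At ≥80 mm³, mice were randomised into five groups, each dosed intraperitoneally every three days: test compound at 0.1, 0.5 or 1 mg/kg, paclitaxel 4 mg/kg, or PBS. Excised tumour sections were stained with anti-CXCR4 (1:100, 4 °C overnight), then HRP secondary (30 min) and DAB.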

With `CC(=O)O[C@H]1C(=O)[C@@]2(C)[C@H]([C@H](OC(=O)c3ccccc3)[C@]3(O)C[C@H](OC(=O)[C@H](O)[C@@H](NC(=O)c4ccccc4)c4ccccc4)C(C)=C1C3(C)C)[C@]1(OC(C)=O)CO[C@@H]1C[C@@H]2O` [PTX, Paclitaxel] the “proportion of CXCR4-positive cells in tumor tissue” value was “little effect”.
